The record followed here is ChEMBL document CHEMBL4145466, “Design, synthesis, and biological evaluation of novel combretastatin A-4 thio derivatives as microtubule targeting agents” (Eur J Med Chem, 2018).

The term IC50 denotes the concentration that gives 50% inhibition.

One assay concerns MDA-MB-231. Description: Cytotoxicity against human MDA-MB-231 cells after 48 hrs by MTT assay. The assay is classed as functional, cell-based. Particulars: MDA-MB-231, 48 h. In short, it runs like this: (§1)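 Cells in DMEM with 10% FBS were plated at 2 × 10^4 per well and left overnight, then treated for 48 h at 0.6–20 µM (six concentrations) from 10 mM DMSO stocks. MTT was added for 2 h, and formazan was dissolved in DMSO and read at 570 nm. Viability was expressed as % of control, with IC50 taken from dose-response curves. Results are mean ± SD of three independent experiments.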
For orientation: Tetrazolium dyes change colour on reduction, which living cells bring about.

Assay [1] can be described thus: Cytotoxicity against human CCD39Lu cells after 48 hrs by MTT assay. The assay is classed as cell-based. The procedure, abridged:
as §1

The test system of a further assay is HeLa. Description: Cytotoxicity against human HeLa cells after 48 hrs by MTT assay. The assay is classed as functional, cell-based. In short, it runs like this: as §1
A further assay relates to A-431. Description: Cytotoxicity against human A431 cells after 48 hrs by MTT assay. The assay is classed as functional, cell-based. The following applies: A-431, 48 h. The procedure, abridged:
as §1

A short description of assay [2]: Inhibition of porcine tubulin polymerization after 1 hr by spectrophotometric analysis. The arrangement: species or system Sus scrofa. In short, it runs like this: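 Polymerization was started by shifting from 4 °C to 37 °C, and absorbance was followed at 37 °C for 60 min. The vehicle served as control.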
The next assay relates to MCF7. The assay is described as follows: Cytotoxicity against human MCF7 cells after 48 hrs by MTT assay. The assay is classed as functional, cell-based. Particulars: MCF7, 48 h. In short, it runs like this: as §1
The next assay concerns A549. The assay is described as follows: Cytotoxicity against human A549 cells after 48 hrs by MTT assay. The assay is classed as functional, cell-based. Particulars: A549, 48 h.
In a further assay the test system is HaCaT. The assay is described as follows: Cytotoxicity against human HaCaT cells after 48 hrs by MTT assay. The assay is classed as cell-based. The procedure, abridged: as §1
The test system of the next assay is SK-OV-3. The assay is described as follows: Cytotoxicity against human SKOV3 cells after 48 hrs by MTT assay. The assay is classed as functional, cell-based. The following applies: SK-OV-3, 48 h. In short, it runs like this:
as §1

On to `COc1cc(-c2ncoc2-c2cc(Br)c(SC)c(OC)c2)cc(OC)c1OC`, for which the IC50 in the assay with MDA-MB-231 is 17.9 µM; in [1], more than 20 µM; with HeLa, more than 20 µM; in the assay on A-431, more than 20 µM; in assay [2], more than 10 µM; with MCF7, 1.42 µM. Besides, the IC50 in the assay with A549 is more than 20 µM; in the assay with HaCaT, 16.7 µM; with SK-OV-3, more than 20 µM.

For `COc1cc(-c2ncn(C)c2-c2cc(Br)c(SC)c(OC)c2)cc(OC)c1OC`, the IC50 in the assay with MDA-MB-231 was more than 20 µM; in assay [1], 6.13 µM; in the assay on HeLa, 8.18 µM; in the assay with A-431, 16.6 µM; in assay [2] it was more than 10 µM; with MCF7, 2.51 µM. Moreover, the IC50 with A549, in the assay on HaCaT and in the assay with SK-OV-3 was more than 20 µM throughout.

For the molecule `COc1cc(-c2c(-c3cc(Br)c(OC)c(OC)c3)ncn2C)ccc1SC`, the IC50 was 15.5 µM in the assay with MDA-MB-231; 19.3 µM in assay [1]; more than 20 µM with HeLa; 13.6 µM with A-431; more than 10 µM in [2]; 2.2 µM with MCF7. Moreover, the IC50 in the assay on A549, in the assay with HaCaT and with SK-OV-3 was more than 20 µM in each case.

On to `COc1ccc(-c2ocnc2-c2cc(OC)c(OC)c(OC)c2)cc1S`, for which the IC50 with MDA-MB-231 was 2.87 µM; in [1], more than 20 µM; in the assay with HeLa, 4.44 µM; in the assay with A-431, 1.22 µM; in assay [2], 2.97 µM; with MCF7, 2.11 µM. Also, the values for the IC50 in the assay on A549, in the assay on HaCaT and in the assay on SK-OV-3 were more than 20 µM, 1.28 µM and 3.18 µM, respectively.

On to `COc1cc(/C=C\c2cccc(OC)c2SC)cc(OC)c1OC`, for which the IC50 in the assay on MDA-MB-231 is 11.7 µM; in assay [1], more than 20 µM; in the assay on HeLa it was 6.18 µM; in the assay on A-431 it was 3.61 µM; in assay [2] it was more than 10 µM; in the assay on MCF7, 0.65 µM. Also, the half-inhibitory concentration (IC50) in the assay with A549 was more than 20 µM; in the assay on HaCaT, 9.56 µM; in the assay with SK-OV-3, 14.5 µM.

In the case of `COc1cc(-c2ocnc2-c2cc(OC)c(OC)c(OC)c2)ccc1SC`, the IC50 in the assay on MDA-MB-231 is 0.85 µM; in [1] it was more than 20 µM; in the assay with HeLa, 0.645 µM; in the assay on A-431, 0.43 µM; in assay [2], 1.62 µM; with MCF7 it was 0.6 µM. Besides, the figures for the IC50 in the assay on A549, in the assay with HaCaT and with SK-OV-3 were more than 20 µM, 0.43 µM and 1.48 µM, respectively.

Turning to `COc1cc(-c2ncoc2-c2ccccc2SC)cc(OC)c1OC`, the IC50 with MDA-MB-231 is more than 20 µM; in assay [1], more than 20 µM; with HeLa, 7.33 µM; with A-431, more than 20 µM; in assay [2], 0.86 µM; in the assay on MCF7, 1.43 µM. Moreover, the IC50 with A549, in the assay on HaCaT and in the assay on SK-OV-3 was more than 20 µM throughout.

As to `COc1cc(-c2ocnc2-c2cc(Br)c(OC)c(OC)c2)ccc1SC`, the IC50 in the assay on MDA-MB-231 was 0.76 µM; in assay [1], more than 20 µM; in the assay with HeLa it was 0.44 µM; with A-431, 0.41 µM; in assay [2] it was 1.54 µM; with MCF7 it was 2.48 µM. Moreover, the IC50 with A549 was more than 20 µM; in the assay with HaCaT, 0.26 µM; in the assay on SK-OV-3 it was 1.03 µM.

For the molecule `COc1cc(-c2ncn(C)c2-c2ccccc2SC)cc(OC)c1OC`, the IC50 in the assay on MDA-MB-231 is more than 20 µM; in assay [1], more than 20 µM; in the assay on HeLa, more than 20 µM; with A-431, more than 20 µM; in assay [2] it was more than 10 µM; in the assay with MCF7, 2.29 µM. Besides, the IC50 in the assay with A549, with HaCaT and with SK-OV-3 was more than 20 µM each time.

Consider `COc1ccc(-c2c(-c3cc(OC)c(SC)c(OC)c3)ncn2C)cc1O`, for which the IC50 with MDA-MB-231 is 0.39 µM; in [1] it was more than 20 µM; with HeLa it was 0.39 µM; in the assay with A-431 it was 0.43 µM; in [2], 6.67 µM; in the assay with MCF7, 1.63 µM. The IC50 in the assay with A549 is more than 20 µM; in the assay on HaCaT, 0.5 µM; with SK-OV-3, 1.72 µM.

As to `COc1ccc(-c2c(-c3cc(Br)c(OC)c(OC)c3)ncn2C)cc1SC`, the IC50 with MDA-MB-231 was more than 20 µM; in assay [1], more than 20 µM; in the assay with HeLa it was more than 20 µM; in the assay with A-431, more than 20 µM; in [2], more than 10 µM; with MCF7, 5.24 µM. Moreover, the IC50 in the assay on A549, with HaCaT and in the assay with SK-OV-3 was more than 20 µM each time.

Regarding `COc1ccc(-c2ocnc2-c2cc(Br)c(OC)c(OC)c2)cc1OC`, the IC50 with MDA-MB-231 is 7.83 µM; in assay [1], more than 20 µM; with HeLa, 0.07 µM; in the assay on A-431, 12.3 µM; in assay [2], 4.8 µM; in the assay with MCF7, 6.1 µM. The IC50 stood at 0.5 µM in the assay with A549, 10.1 µM with HaCaT and 0.26 µM in the assay on SK-OV-3.

For `COc1cc(/C=C\c2ccccc2SC)cc(OC)c1OC`, the IC50 with MDA-MB-231 is 14.2 µM; in [1], more than 20 µM; with HeLa it was 11.7 µM; in the assay on A-431, 8.22 µM; in assay [2], more than 10 µM; in the assay on MCF7, 2.35 µM. Moreover, the IC50 in the assay on A549 was more than 20 µM; in the assay on HaCaT, 12.8 µM; in the assay on SK-OV-3 it was 14.1 µM.

In the case of `COc1cc(/C(=C\c2ccccc2SC)C(=O)O)cc(OC)c1OC`, the IC50 was more than 20 µM in the assay with MDA-MB-231; more than 20 µM in [1]; more than 20 µM in the assay on HeLa; more than 20 µM with A-431; more than 10 µM in [2]; 1.84 µM in the assay with MCF7. Also, the IC50 in the assay with A549, in the assay with HaCaT and with SK-OV-3 was more than 20 µM each time.

Consider `COc1cc(/C(=C\c2cccc(OC)c2SC)C(=O)O)cc(OC)c1OC`, for which the IC50 with MDA-MB-231 is more than 20 µM; in assay [1], more than 20 µM; in the assay with HeLa, more than 20 µM; with A-431 it was more than 20 µM; in [2], more than 10 µM; in the assay on MCF7, 0.95 µM. The IC50 in the assay on A549, in the assay with HaCaT and in the assay with SK-OV-3 was more than 20 µM in each case.
